# According to ChEMBL document CHEMBL3352465, “The SAR development of substituted purine derivatives as selective CB2 agonists for the treatment of chronic pain” (Bioorg Med Chem Lett, 2014):
# The source made the active and inactive calls. The rule behind the calls is not given here.
# Key:
# [1] = Inhibition of GABA gated chloride channel in rat cortex by radioligand binding assay
# [2] = Oral bioavailability in Beagle dog at 1 mg/kg; format: ADME, organism-based, Canis lupus familiaris; settings: in vivo
# Summary of the method: (§1)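 Plasma PK after intravenous and oral dosing at 1 mg/kg each route; male Sprague-Dawley rats and male Beagle dogs. Clearance and steady-state volume from the iv leg, half-life and bioavailability from the po leg.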
# [3] = Aqueous solubility of the compound at pH 6.5; format: physicochemical
# Summary of the method: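 Aqueous solubility measured at pH 6.5.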
# [4] = Dissociation constant, pKa of the compound; format: physicochemical
# [5] = Lipophilicity, log P of the compound; format: physicochemical; settings: octanol/water
# Rattus norvegicus [6] = organism: Rattus norvegicus; test: Inhibition of GABA gated chloride channel in rat cortex at 10 uM by radioligand binding assay
# Summary of the method: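 Radioligand binding to GABA-gated chloride channels from rat, run by an outside contract lab.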
# [7] = Drug metabolism in human liver microsomes at 2 uM after 0.5 hr by LC/MS/MS analysis; format: ADME; settings: read-out: Drug metabolism
# [8] = Drug metabolism in dog liver microsomes at 2 uM after 0.5 hr by LC/MS/MS analysis; format: ADME, Canis lupus familiaris; settings: read-out: Drug metabolism
# [9] = Drug metabolism in rat liver microsomes at 2 uM after 0.5 hr by LC/MS/MS analysis; format: ADME; settings: read-out: Drug metabolism
# [10] = Drug excretion in rat bile assessed as sulfate metabolite; format: ADME
# Rattus norvegicus [11] = test: Analgesic activity in monoiodoacetic acid-induced joint pain rat model assessed as inhibition of differential weight bearing capacity at 5 mg/kg, po measured 2 hrs after compound dose on day 12 post MIA challenge relative to vehicle treated control; format: functional, organism-based; set-up: dose 5 mg/kg
# Summary of the method: (§2)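 MIA knee-joint pain in rats; oral doses of 0.1, 0.3 and 1 mg/kg, with diclofenac 5 mg/kg po as comparator. Differential hind-limb weight bearing was measured by incapacitance tester on day 12 post MIA, 2 h after dosing; n = 5/group; Student's t-test versus vehicle. ED50 was derived from the dose response.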
# [12] = Oral bioavailability in Sprague-Dawley rat at 1 mg/kg; format: ADME, organism-based; settings: in vivo; summary of the method: as §1
# Cytochrome P450 1A2 = molecular target: T1, Cytochrome P450 1A2 (Homo sapiens, UniProt P05177); test: Effect on CYP1A2 (unknown origin) up to 10 uM; format: ADME
# T1 sequence (P05177 whole entry): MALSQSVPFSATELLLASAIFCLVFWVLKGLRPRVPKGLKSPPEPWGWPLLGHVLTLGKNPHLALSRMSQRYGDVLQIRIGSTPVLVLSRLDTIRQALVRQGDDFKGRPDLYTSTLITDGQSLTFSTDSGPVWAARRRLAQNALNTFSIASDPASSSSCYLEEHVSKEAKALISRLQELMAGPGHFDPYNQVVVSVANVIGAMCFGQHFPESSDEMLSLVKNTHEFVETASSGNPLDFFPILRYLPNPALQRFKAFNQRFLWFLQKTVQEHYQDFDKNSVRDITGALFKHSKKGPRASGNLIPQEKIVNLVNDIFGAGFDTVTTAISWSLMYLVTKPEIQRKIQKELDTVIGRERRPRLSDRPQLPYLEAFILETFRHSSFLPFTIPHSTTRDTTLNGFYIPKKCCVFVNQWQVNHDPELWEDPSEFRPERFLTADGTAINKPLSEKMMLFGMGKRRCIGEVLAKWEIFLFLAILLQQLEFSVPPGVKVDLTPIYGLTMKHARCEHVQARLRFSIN
# Rattus norvegicus [13] = test: Analgesic activity in monoiodoacetic acid-induced joint pain rat model assessed as inhibition of differential weight bearing capacity at 1 mg/kg, po administered 20 days post MIA challenge relative to vehicle treated control; format: functional, organism-based; set-up: dose 1 mg/kg
# Summary of the method: (§3)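 Rats got 0.3 mg MIA intra-articular into the right knee and saline into the left on day 0. On day 20 they were randomized and dosed po with vehicle (1% CMC in water with 0.25% Tween 80), agonist 1 mg/kg, SR-144528 3 mg/kg, or antagonist given 30 min before agonist. Incapacitance (differential hind-limb weight bearing) was read 2 h after agonist; n = 6/group; Dunnett's test versus vehicle.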
# [14] = Drug excretion in rat urine assessed as sulfate metabolite; format: ADME
# MDCK = test: Permeability across MDCK cells expressing human P-gp; format: ADME, cell-based, Canis lupus familiaris; settings: dog
# Summary of the method: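 Bi-directional permeability was measured across an MDCK line expressing human P-gp to test whether the compound is a P-gp substrate.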
# [15] = AUC in Sprague-Dawley rat at 1 mg/kg, iv and 1 mg/kg, po; format: ADME, organism-based; settings: plasma; summary of the method: as §1
# [16] = Half life in Sprague-Dawley rat at 1 mg/kg, po; format: ADME, organism-based; set-up: dose 1 mg/kg, route oral; settings: in vivo; summary of the method: as §1
# [17] = Cmax in Sprague-Dawley rat at 1 mg/kg, iv and 1 mg/kg, po; format: ADME, organism-based; settings: in vivo; summary of the method: as §1
# Rattus norvegicus [18] = test: Toxicity in rat assessed as hypothermia up to 30 mg/kg, po; format: organism-based; set-up: dose 30 mg/kg, route oral; settings: in vivo
# Summary of the method: (§4)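 Rats were dosed orally up to 30 mg/kg and checked for hypothermia and for rotorod performance. CP-55,940 0.5 mg/kg ip served as positive control.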
# CYP2C9 = CYP2C9 (Homo sapiens, UniProt P11712); test: Drug metabolism assessed as human CYP2C9-mediated compound turnover; format: ADME; settings: recombinant enzyme, read-out: Drug metabolism
# Chain of CYP2C9 (P11712 whole entry, canonical isoform): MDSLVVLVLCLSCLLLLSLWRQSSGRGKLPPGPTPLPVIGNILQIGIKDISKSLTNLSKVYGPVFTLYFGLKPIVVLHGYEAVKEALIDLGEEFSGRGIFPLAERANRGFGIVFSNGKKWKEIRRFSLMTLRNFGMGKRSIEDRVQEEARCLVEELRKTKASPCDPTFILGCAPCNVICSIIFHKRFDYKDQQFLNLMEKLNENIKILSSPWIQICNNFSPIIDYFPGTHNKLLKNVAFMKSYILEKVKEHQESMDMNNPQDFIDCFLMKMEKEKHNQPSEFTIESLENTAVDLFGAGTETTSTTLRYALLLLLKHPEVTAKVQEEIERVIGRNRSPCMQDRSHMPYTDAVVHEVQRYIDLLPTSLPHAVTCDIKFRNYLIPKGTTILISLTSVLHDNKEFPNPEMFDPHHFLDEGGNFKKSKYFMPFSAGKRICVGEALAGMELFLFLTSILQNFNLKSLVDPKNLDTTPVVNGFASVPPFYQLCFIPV
# Summary of the method: (§5)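 Oxidative turnover was assessed with recombinant human P450 enzymes to identify which isoforms contribute to metabolite formation.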
# Rattus norvegicus [19] = test: Toxicity in rat assessed as behavioral impairment up to 30 mg/kg, po by rotorod test; format: organism-based; set-up: dose 30 mg/kg, route oral; settings: in vivo; summary of the method: as §4
# [20] = Clearance in Beagle dog at 1 mg/kg, iv; format: ADME, organism-based, Canis lupus familiaris; set-up: dose 1 mg/kg, route intravenous; settings: in vivo
# CYP1A2 = molecular target: T2, CYP1A2 (Homo sapiens, UniProt P05177); test: Drug metabolism assessed as human CYP1A2-mediated compound turnover; format: ADME; settings: recombinant enzyme, read-out: Drug metabolism; summary of the method: as §5
# T2 sequence (P05177 whole entry): T1 sequence (P05177 whole entry)
# [21] = AUC in Beagle dog at 1 mg/kg, iv and 1 mg/kg, po; format: ADME, organism-based, Canis lupus familiaris; settings: plasma; summary of the method: as §1
# Rattus norvegicus [22] = test: Analgesic activity in monoiodoacetic acid-induced joint pain rat model assessed as inhibition of differential weight bearing capacity compound administered orally post MIA challenge measured 2 hrs after compound dose on day 12 post MIA challenge relative to vehicle treated control; format: functional; settings: po; summary of the method: as §2
# Cannabinoid receptor 1 = Cannabinoid receptor 1 (Homo sapiens, UniProt P21554); test: Agonist activity at human CB1 receptor expressed in Sf9 cells by [35S]-GTPgammaS binding assay; format: functional
# Chain of Cannabinoid receptor 1 (P21554 whole entry): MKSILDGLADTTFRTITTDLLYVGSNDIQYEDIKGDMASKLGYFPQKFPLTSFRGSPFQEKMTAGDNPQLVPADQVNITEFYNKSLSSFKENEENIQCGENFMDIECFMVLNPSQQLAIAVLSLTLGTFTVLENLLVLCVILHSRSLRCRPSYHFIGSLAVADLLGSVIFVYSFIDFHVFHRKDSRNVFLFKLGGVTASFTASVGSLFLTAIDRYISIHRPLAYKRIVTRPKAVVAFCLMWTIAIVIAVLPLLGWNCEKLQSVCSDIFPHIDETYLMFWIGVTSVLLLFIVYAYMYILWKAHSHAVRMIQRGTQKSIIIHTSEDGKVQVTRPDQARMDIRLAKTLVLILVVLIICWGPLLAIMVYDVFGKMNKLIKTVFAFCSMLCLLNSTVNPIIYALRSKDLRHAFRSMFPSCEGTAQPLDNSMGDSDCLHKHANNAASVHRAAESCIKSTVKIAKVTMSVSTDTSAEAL
# Rattus norvegicus [23] = test: Analgesic activity in monoiodoacetic acid-induced joint pain rat model assessed as inhibition of differential weight bearing capacity at 1 mg/kg, po administered 20 days post MIA challenge co-administered with 3 mg/kg SR-144528 relative to vehicle treated control; format: functional, organism-based; summary of the method: as §3
# Cannabinoid receptor 2 [24] = molecular target: T3, Cannabinoid receptor 2 (Homo sapiens, UniProt P34972); test: Agonist activity at human CB2 receptor expressed in CHO cells by [35S]-GTPgammaS binding assay relative to control; format: functional, cell-based
# T3 sequence (P34972 whole entry): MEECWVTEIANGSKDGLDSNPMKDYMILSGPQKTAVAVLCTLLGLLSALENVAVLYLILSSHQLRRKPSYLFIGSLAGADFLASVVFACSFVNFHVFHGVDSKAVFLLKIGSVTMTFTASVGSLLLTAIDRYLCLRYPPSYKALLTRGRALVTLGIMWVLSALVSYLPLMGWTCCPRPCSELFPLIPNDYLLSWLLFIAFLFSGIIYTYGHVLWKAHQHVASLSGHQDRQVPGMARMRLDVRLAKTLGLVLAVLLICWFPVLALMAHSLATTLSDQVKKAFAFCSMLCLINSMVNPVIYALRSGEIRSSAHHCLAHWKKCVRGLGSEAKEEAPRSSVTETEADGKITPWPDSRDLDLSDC
# CYP3A4 = CYP3A4 (Homo sapiens, UniProt P08684); test: Drug metabolism assessed as human CYP3A4-mediated oxidative compound turnover; format: ADME; settings: recombinant enzyme, read-out: Drug metabolism; summary of the method: as §5
# Chain of CYP3A4 (P08684 whole entry): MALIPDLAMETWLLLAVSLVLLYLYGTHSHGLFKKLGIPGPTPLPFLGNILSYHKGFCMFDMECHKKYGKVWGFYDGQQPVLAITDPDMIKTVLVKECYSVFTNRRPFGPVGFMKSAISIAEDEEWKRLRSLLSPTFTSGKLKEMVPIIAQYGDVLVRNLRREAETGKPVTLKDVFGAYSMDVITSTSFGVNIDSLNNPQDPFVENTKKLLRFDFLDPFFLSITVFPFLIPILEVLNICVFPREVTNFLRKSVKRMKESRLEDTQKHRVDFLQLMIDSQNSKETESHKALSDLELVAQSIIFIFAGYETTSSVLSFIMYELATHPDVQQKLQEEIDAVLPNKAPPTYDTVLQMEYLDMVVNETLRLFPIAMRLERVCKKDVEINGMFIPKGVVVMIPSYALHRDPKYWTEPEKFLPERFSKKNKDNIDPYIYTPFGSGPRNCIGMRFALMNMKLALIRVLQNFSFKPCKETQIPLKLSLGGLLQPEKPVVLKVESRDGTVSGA
# Cytochrome P450 2D6 = Cytochrome P450 2D6 (Homo sapiens, UniProt P10635); test: Effect on CYP2D6 (unknown origin) up to 10 uM; format: ADME
# Chain of Cytochrome P450 2D6 (P10635 whole entry): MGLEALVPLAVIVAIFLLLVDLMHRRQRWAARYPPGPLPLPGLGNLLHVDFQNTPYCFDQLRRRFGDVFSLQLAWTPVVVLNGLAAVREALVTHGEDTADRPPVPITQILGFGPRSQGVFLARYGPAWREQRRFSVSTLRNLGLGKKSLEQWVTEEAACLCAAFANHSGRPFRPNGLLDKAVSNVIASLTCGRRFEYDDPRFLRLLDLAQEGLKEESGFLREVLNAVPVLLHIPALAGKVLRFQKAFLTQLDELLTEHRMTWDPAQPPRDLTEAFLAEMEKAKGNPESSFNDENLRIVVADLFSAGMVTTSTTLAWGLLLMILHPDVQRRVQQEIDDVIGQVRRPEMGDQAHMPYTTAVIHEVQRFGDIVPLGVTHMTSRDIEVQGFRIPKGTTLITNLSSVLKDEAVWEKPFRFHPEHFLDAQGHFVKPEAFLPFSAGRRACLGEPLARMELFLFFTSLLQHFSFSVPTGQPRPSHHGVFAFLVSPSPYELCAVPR
# Cytochrome P450 2C9 = Cytochrome P450 2C9 (Homo sapiens, UniProt P11712); test: Effect on CYP2C9 (unknown origin) up to 10 uM; format: ADME
# Chain of Cytochrome P450 2C9 (P11712 whole entry): as the sequence (P11712 whole entry, canonical isoform) above
# Cytochrome P450 3A4 = Cytochrome P450 3A4 (Homo sapiens, UniProt P08684); test: Effect on CYP3A4 (unknown origin) up to 10 uM; format: ADME
# Chain of Cytochrome P450 3A4 (P08684 whole entry): as the sequence (P08684 whole entry) above
# Rattus norvegicus [25] = test: Analgesic activity in monoiodoacetic acid-induced joint pain rat model assessed as inhibition of differential weight bearing capacity at 1 mg/kg, po bid for 5 days starting 20 days post MIA challenge relative to vehicle treated control; format: functional, organism-based; set-up: dose 1 mg/kg
# Summary of the method: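 MIA knee-joint pain model in rats; repeat oral dosing at 1.0 mg/kg bid for 5 days. Incapacitance efficacy was compared between day 1 and day 5, and plasma exposures were monitored over the period.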
# [26] = Volume of distribution at steady state in Beagle dog at 1 mg/kg, iv and 1 mg/kg, po; format: ADME, organism-based, Canis lupus familiaris; settings: in vivo, read-out: Vdss; summary of the method: as §1
# Cannabinoid receptor 2 [27] = molecular target: T3, Cannabinoid receptor 2; test: Agonist activity at human CB2 receptor expressed in CHO cells by [35S]-GTPgammaS binding assay; format: functional, cell-based
# [28] = Volume of distribution at steady state in Sprague-Dawley rat at 1 mg/kg, iv and 1 mg/kg, po; format: ADME, organism-based; settings: in vivo, read-out: Vdss; summary of the method: as §1
# [29] = Half life in Beagle dog at 1 mg/kg, po; format: ADME, organism-based, Canis lupus familiaris; set-up: dose 1 mg/kg, route oral; settings: in vivo; summary of the method: as §1
# [30] = Clearance in Sprague-Dawley rat at 1 mg/kg, iv; format: ADME, organism-based; set-up: dose 1 mg/kg, route intravenous; settings: in vivo
# [31] = Drug excretion in rat bile assessed as phase 2 glucuronide metabolite; format: ADME
# [32] = Cmax in Beagle dog at 1 mg/kg, iv and 1 mg/kg, po; format: ADME, organism-based, Canis lupus familiaris; settings: in vivo; summary of the method: as §1
# [33] = Drug excretion in rat urine assessed as phase 2 glucuronide metabolite; format: ADME
smiles,measurement,setting,value
Cc1nc(N2CCN(C)CC2)c2nc(-c3ccccc3Cl)n(C3CCOCC3)c2n1 [LY2828360],Ki,[1],2.2 µM
same,bioavailability,[2],76%
same,solubility,[3],100 µg/mL
same,pKa,[4],7.2
same,logP,[5],3.2
same,inhibition,Rattus norvegicus [6],85%
COC(=O)NCCn1c(-c2ccccc2Cl)nc2c(N3CCN(C)CC3)nc(C)nc21,"metabolised at 0.5 h, 2 µM",[7],14%
same,"metabolised at 0.5 h, 2 µM",[8],62%
same,"metabolised at 0.5 h, 2 µM",[9],25%
Cc1nc(N2CCN(C)CC2)c2nc(-c3ccccc3Cl)n([C@H](C)CO)c2n1,"metabolised at 0.5 h, 2 µM",[7],22%
same,Drug excretion,[10],metabolite_detected
same,bioavailability,[2],23%
same,inhibition,Rattus norvegicus [11],Active
same,bioavailability,[12],38%
same,Activity,Cytochrome P450 1A2,Not Active
same,solubility,[3],1800 µg/mL
same,inhibition,Rattus norvegicus [13],Active
same,"metabolised at 0.5 h, 2 µM",[8],42%
same,Drug excretion,[14],metabolite_detected
same,permeability,MDCK,impermeable
same,AUC,[15],514 ng·h/mL
same,"metabolised at 0.5 h, 2 µM",[9],50%
same,half-life,[16],2.3 h
same,Cmax,[17],87 ng/mL
same,Activity,Rattus norvegicus [18],Toxic
same,metabolised,CYP2C9,80%
same,Activity,Rattus norvegicus [19],Toxic
same,clearance,[20],38 mL/min/kg
same,metabolised,CYP1A2,80%
same,AUC,[21],437 ng·h/mL
same,ED50,Rattus norvegicus [22],0.16 mg/kg
same,EC50,Cannabinoid receptor 1,> 100 µM
same,inhibition,Rattus norvegicus [23],inactive
same,pKa,[4],7.5
same,Efficacy,Cannabinoid receptor 2 [24],81.8%
same,metabolised,CYP3A4,80%
same,Activity,Cytochrome P450 2D6,Not Active
same,Activity,Cytochrome P450 2C9,Not Active
same,Activity,Cytochrome P450 3A4,Not Active
same,inhibition,Rattus norvegicus [25],Active
same,Vd,[26],4 L/kg
same,EC50,Cannabinoid receptor 2 [27],0.0224 µM
same,Vd,[28],6 L/kg
same,half-life,[29],1.7 h
same,logP,[5],3.1
same,clearance,[30],32 mL/min/kg
same,inhibition,Rattus norvegicus [6],20%
same,Drug excretion,[31],metabolite_detected
same,Cmax,[32],43 ng/mL
same,Drug excretion,[33],metabolite_detected
Cc1nc(N2CCN(C)CC2)c2nc(-c3ccccc3Cl)n([C@@H](C)CO)c2n1,"metabolised at 0.5 h, 2 µM",[7],11%
same,"metabolised at 0.5 h, 2 µM",[8],60%
same,"metabolised at 0.5 h, 2 µM",[9],79%
same,EC50,Cannabinoid receptor 1,> 100 µM
same,Efficacy,Cannabinoid receptor 2 [24],96.5%
same,EC50,Cannabinoid receptor 2 [27],0.0125 µM
